Legend:
Type in all cases: ADME
Cytochrome P450 2E1 [1] = target: T1, Cytochrome P450 2E1 (Homo sapiens, UniProt P05181); test: Retention time assessed as human CYP2E1-mediated compound formation using 50 uM phenethylisothiocyanate in presence of reductase and NADPH after 30 mins by LC-MS/MS method; details: recombinant enzyme, 0.5 h
Method in brief: (§1)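 CYP2E1 (1 µM) and reductase (1 µM) reconstituted with lipid (100 µg/ml) and preincubated with 2 mM GSH. PEITC (final 50 µM) and NADPH (final 1.2 mM) then added, 30 min at 30°C; controls ran without NADPH. Products were taken up by C18 solid-phase extraction and analysed by positive-ion ESI LC-MS/MS, one full scan plus two data-dependent scans.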

Cytochrome P450 2E1 [2] = target: T1, Cytochrome P450 2E1; test: Inhibition of human CYP2E1 expressed in Escherichia coli MV1304 assessed as reduction in 7-EFC O-de-ethylation activity at 50 uM added 1 min before NADPH addition in presence of 1 mM GSH by spectrofluorometry; details: TDE = time-dependent effect
Method in brief: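 Reconstituted CYP2E1/reductase (1 µM each, DLPC, catalase, pH 7.4 phosphate). Arms: 1.2 mM NADPH alone, with 50 µM PEITC, or with 50 µM PEITC plus 1 mM GSH. PEITC added 1 min before NADPH; incubation at 30°C. Residual 7-EFC O-de-ethylation measured at 0, 2, 4, 6 and 12 min by 7-HFC fluorescence.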

Cytochrome P450 2E1 [3] = target: T1, Cytochrome P450 2E1; test: Inactivation of human CYP2E1 expressed in Escherichia coli MV1304 assessed as remaining P450 level at 25 uM in presence of 1.2 mM NADPH after dialysis by CO difference spectral method
Method in brief: (§2)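 CYP2E1 and reductase (1 µM each) reconstituted with DLPC (100 µg/ml) plus catalase in 50 mM K phosphate pH 7.4. Incubated 10 min at 30°C with 25 µM PEITC ± 1.2 mM NADPH; control had neither. Then dialysed overnight at 4°C against phosphate buffer with 20% glycerol and 0.1 mM EDTA. Read-outs: P450 by reduced CO difference spectrum (ε450 91 mM⁻¹cm⁻¹), heme by HPLC, and 7-EFC O-de-ethylation after re-adding lipid (50 µg/ml) ± fresh reductase (1 µM). Two experiments in duplicate.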

CYP2E1 [4] = target: T2, CYP2E1 (Homo sapiens, UniProt P05181); test: Inactivation of human CYP2E1 expressed in Escherichia coli MV1304 assessed as remaining enzyme activity at 25 uM after dialysis by 7-EFC O-de-ethylation activity detection based spectrofluorometry; details: probe 7-EFC (O-de-ethylation), read-out: Activity; method in brief: as §2
T2 sequence (P05181 whole entry): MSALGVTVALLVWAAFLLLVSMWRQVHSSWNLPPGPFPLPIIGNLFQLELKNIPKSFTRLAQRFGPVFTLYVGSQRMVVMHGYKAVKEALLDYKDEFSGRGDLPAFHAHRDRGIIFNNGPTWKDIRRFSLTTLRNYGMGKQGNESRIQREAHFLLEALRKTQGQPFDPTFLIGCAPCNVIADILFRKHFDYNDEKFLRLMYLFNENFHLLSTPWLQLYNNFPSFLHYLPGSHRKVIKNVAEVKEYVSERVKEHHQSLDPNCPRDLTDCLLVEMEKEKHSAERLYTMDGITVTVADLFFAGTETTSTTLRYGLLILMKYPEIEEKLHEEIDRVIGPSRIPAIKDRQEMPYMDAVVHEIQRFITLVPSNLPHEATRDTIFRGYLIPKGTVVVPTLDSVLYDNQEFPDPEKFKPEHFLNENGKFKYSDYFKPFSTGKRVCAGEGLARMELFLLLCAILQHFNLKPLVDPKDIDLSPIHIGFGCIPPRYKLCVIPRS

Cytochrome P450 2E1 [5] = target: T1, Cytochrome P450 2E1; test: Drug metabolism assessed as human CYP2E1-mediated phenethylamine formation at 50 uM in presence of reductase and absence of NADPH after 30 mins by LC-MS/MS method; details: recombinant enzyme, 0.5 h; method in brief: as §1
Cytochrome P450 2E1 [6] = target: T1, Cytochrome P450 2E1; test: Inhibition of human CYP2E1 expressed in Escherichia coli MV1304 assessed as reduction in 7-EFC O-de-ethylation activity by spectrofluorometry
Method in brief: (§3)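 Primary mix: 1 µM CYP2E1, 1 µM reductase, 100 µg/ml DLPC and catalase in 50 mM K phosphate pH 7.4, with PEITC 0–50 µM (methanol 1% final). Started with 1.2 mM NADPH at 30°C and sampled at 0–5 min. Aliquots assayed for 10 min with 0.1 mM 7-EFC and 0.2 mM NADPH; fluorescence read at ex 410/em 510 nm. Inactivation kinetics from a double-reciprocal plot. Six experiments in duplicate.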

CYP2E1 [7] = target: T2, CYP2E1; test: Inactivation of human CYP2E1 expressed in Escherichia coli MV1304 assessed as remaining enzyme activity at 25 uM after dialysis in presence of fresh reductase by 7-EFC O-de-ethylation activity detection based spectrofluorometry; details: probe 7-EFC (O-de-ethylation), read-out: Activity; method in brief: as §2
CYP2E1 [8] = target: T2, CYP2E1; test: Inactivation of human CYP2E1 expressed in Escherichia coli MV1304 assessed as remaining enzyme activity at 25 uM in presence of 1.2 mM NADPH after dialysis in presence of fresh reductase by 7-EFC O-de-ethylation activity detection based spectrofluorometry; details: probe 7-EFC (O-de-ethylation), read-out: Activity; method in brief: as §2
Cytochrome P450 2E1 [9] = target: T1, Cytochrome P450 2E1; test: Inhibition of human CYP2E1 expressed in Escherichia coli MV1304 assessed as partition ratio for enzyme inactivation
Method in brief: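 Reconstituted CYP2E1 (1 µM) with reductase (1 µM), 100 µg/ml DLPC and catalase, in 50 mM KPi pH 7.4. Incubated with increasing PEITC plus 1.2 mM NADPH for 10 min at 30°C until inactivation was complete. Residual 7-EFC O-de-ethylation was read by fluorescence (ex 410/em 510 nm). Percent activity remaining was plotted against PEITC:P450 molar ratio. The turnover number (r+1) was taken from the intercept of the regression lines. Mean of three experiments.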

Cytochrome P450 2E1 [10] = target: T1, Cytochrome P450 2E1; test: Drug metabolism assessed as human CYP2E1-mediated phenethylamine formation at 50 uM in presence of reductase and NADPH after 30 mins by LC-MS/MS method; details: recombinant enzyme, 0.5 h; method in brief: as §1
CYP2E1 [11] = target: T2, CYP2E1; test: Inactivation of human CYP2E1 expressed in Escherichia coli MV1304 assessed as remaining enzyme activity at 25 uM in presence of 1.2 mM NADPH after dialysis by 7-EFC O-de-ethylation activity detection based spectrofluorometry; details: probe 7-EFC (O-de-ethylation), read-out: Activity; method in brief: as §2
Cytochrome P450 2E1 [12] = target: T1, Cytochrome P450 2E1; test: Inactivation of human CYP2E1 expressed in Escherichia coli MV1304 assessed as remaining P450 level at 25 uM after dialysis by CO difference spectral method; method in brief: as §2
Cytochrome P450 2E1 [13] = target: T1, Cytochrome P450 2E1; test: Inactivation of human CYP2E1 expressed in Escherichia coli MV1304 assessed as remaining heme level at 25 uM in presence of 1.2 mM NADPH after dialysis by HPLC method; method in brief: as §2
Cytochrome P450 2E1 [14] = target: T1, Cytochrome P450 2E1; test: Inhibition of human CYP2E1 expressed in Escherichia coli MV1304 assessed as reduction in 7-EFC O-de-ethylation activity in absence of cytochrome b5 by spectrofluorometry; method in brief: as §3
Cytochrome P450 2E1 [15] = target: T1, Cytochrome P450 2E1; test: (§4) Inhibition of human CYP2E1 expressed in Escherichia coli MV1304 assessed as reduction in 7-EFC O-de-ethylation activity by spectrofluorometry based double reciprocal plot
Method in brief: (§5)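 Reconstituted CYP2E1 (1 µM) with reductase (1 µM), 100 µg/ml DLPC and catalase, in 50 mM KPi pH 7.4. PEITC 0–50 µM was added (1% methanol final) and the reaction started with 1.2 mM NADPH at 30°C. Aliquots taken at 0–5 min were assayed for 10 min with 0.1 mM 7-EFC and 0.2 mM NADPH; 7-HFC fluorescence was read. Inactivation rates were analysed by double-reciprocal plot. Six experiments, each in duplicate.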

CYP2E1 [16] = target: T2, CYP2E1; test: as §4; details: human, probe 7-EFC (O-de-ethylation); method in brief: as §5
Cytochrome P450 2E1 [17] = target: T1, Cytochrome P450 2E1; test: Covalent binding to human CYP2E1 expressed in Escherichia coli MV1304 assessed as protein-adduct formation at 25 uM after 10 mins by ESI LC-MS/MS method
Method in brief: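 CYP2E1 (1 µM) reconstituted with lipid only (100 µg/ml), no reductase, incubated 10 min at 30°C; control received methanol. Samples (50 µl) analysed by ESI LC-MS/MS on a C18 reverse-phase column equilibrated with 35% acetonitrile/0.1% TFA. Protein envelopes deconvoluted to give the intact protein mass. Mean of two injections.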

Cytochrome P450 2E1 [18] = target: T1, Cytochrome P450 2E1; test: Inactivation of human CYP2E1 expressed in Escherichia coli MV1304 assessed as remaining heme level at 25 uM after dialysis by HPLC method; method in brief: as §2
Cytochrome P450 2E1 [19] = target: T1, Cytochrome P450 2E1; test: Drug level assessed as human CYP2E1-mediated compound formation using 50 uM phenethylisothiocyanate in presence of reductase and NADPH after 30 mins by LC-MS/MS method; details: recombinant enzyme, 0.5 h
Method in brief: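 Recombinant human CYP2E1 (1 µM) with reductase (1 µM) reconstituted in DLPC (100 µg/ml), preincubated with 2 mM GSH. PEITC added to a final 50 µM with NADPH at a final 1.2 mM, then incubated 30 min at 30°C. Controls lacked NADPH. Metabolites and GSH conjugates recovered by C18 solid-phase extraction and analysed by positive-ion ESI LC-MS/MS.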

Cytochrome P450 2E1 [20] = target: T1, Cytochrome P450 2E1; test: Inhibition of human CYP2E1 expressed in Escherichia coli MV1304 assessed as reduction in 7-EFC O-de-ethylation activity at 10 uM after 10 mins in presence of reductase by spectrofluorometry
Method in brief: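 Reconstituted CYP2E1/reductase (1 µM each, 100 µg/ml DLPC, catalase, 50 mM K phosphate pH 7.4) incubated 10 min at 30°C with PIC at 0- to 100-fold molar excess; PIC in acetonitrile, 1% final. Aliquots diluted into secondary mix (0.1 mM 7-EFC, 0.2 mM NADPH, BSA) for 10 min; 7-HFC read at ex 410/em 510 nm. Three experiments in duplicate.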

Liver microsome = test: Drug level in human liver microsomes treated with 50 uM phenethylisothiocyanate after 30 mins by ESI LC-MS/MS method; details: 0.5 h
Method in brief: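 Human liver microsomes (0.5 mg protein/ml) in 50 mM potassium phosphate pH 7.4, preincubated 5 min with 2 mM GSH. PEITC added to a final 50 µM with NADPH at a final 1.2 mM, then incubated 30 min at 37°C. Controls lacked NADPH. GSH conjugate recovered by C18 solid-phase extraction and analysed by positive-ion LC-MS/MS.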

T1 sequence (P05181 whole entry): as above

Compound `NCCc1ccccc1` [PHENETHYLAMINE] has a Retention_time (Cytochrome P450 2E1 [1]) of 12.7 min.
With `S=C=NCCc1ccccc1` [PHENETHYLISOTHIOCYANATE] the “inhibition (INH)” value (Cytochrome P450 2E1 [2]) was “tde”, the Activity (Cytochrome P450 2E1 [3]) was 42% and the activity at 25 µM (CYP2E1 [4]) was 82%. For the same compound, the Drug metabolism (Cytochrome P450 2E1 [5]) was “metabolite_not_detected”, the “inhibition (INH)” value (Cytochrome P450 2E1 [6]) was “Dose-dependent effect and tde” and the activity at 25 µM (CYP2E1 [7]) was 85%. The activity at 25 µM (CYP2E1 [8]) was 26%, the Ratio (Cytochrome P450 2E1 [9]) was 12 and the Drug metabolism (Cytochrome P450 2E1 [10]) was “metabolite_detected”. For the same compound, the activity at 25 µM (CYP2E1 [11]) was 27%, the Activity (Cytochrome P450 2E1 [12]) was 93% and the Activity (Cytochrome P450 2E1 [13]) was 64%. The “inhibition (INH)” value (Cytochrome P450 2E1 [14]) was “Active”, the Ki (Cytochrome P450 2E1 [15]) was 11 µM and the kinact (CYP2E1 [16]) was 0.00383 s⁻¹. For the same compound, the Activity (Cytochrome P450 2E1 [17]) was “Not Active” and the Activity (Cytochrome P450 2E1 [18]) was 100%.
With `N[C@@H](CCC(=O)N[C@@H](CSC(=S)NCCc1ccccc1)C(=O)NCC(=O)O)C(=O)O` the Retention_time (Cytochrome P450 2E1 [1]) was 16.7 min and the Drug metabolism (Cytochrome P450 2E1 [19]) was “metabolite_detected”.
With `O=C=NCCc1ccccc1` [PHENETHYL ISOCYANATE] the “inhibition (INH)” value (Cytochrome P450 2E1 [20]) was “Not Active”.
`N[C@@H](CCC(=O)N[C@@H](CSC(=O)NCCc1ccccc1)C(=O)NCC(=O)O)C(=O)O` was tested, and the Drug metabolism (Liver microsome) was “metabolite_detected” and the Drug metabolism (Cytochrome P450 2E1 [19]) was “metabolite_detected”.
